Assay results collected from several papers.
Lines come from different studies, so protocols differ.
Target: D(2) dopamine receptor (DRD2, Homo sapiens, UniProt P14416)

Compound | assay | measurement | value
Oc1cccc(CCC2=NCCN2CCc2ccccc2)c1 | ligand displacement, radioligand | Ki | > 10000 nM
O=C1c2ccccc2CCN1CCCCN1CCN(c2ccccn2)CC1 | ligand displacement, radioligand | Ki | 805 nM
CCc1nc2cc(OCCCCN3CCN(c4cccc(Cl)c4Cl)CC3)ccc2s1 | cAMP, agonist, luciferase | EC50 | 98 nM
COc1ccc2c(c1)C(=O)N(CCCN1CCN(c3ccccc3OC)CC1)C2 | ligand displacement, radioligand | Ki | 1500 nM
CCOCc1nc(O)c(-c2nnc(Cc3ccc(Cl)cn3)o2)c(O)c1-c1c(OC)cccc1OC | ligand displacement, radioligand | IC50 | > 30000 nM
CC(C)c1nc2cc(OCCCCN3CCN(c4cccc5c4OCCN5)CC3)ccc2s1 | β-arrestin recruitment, agonist | EC50 | 16 nM
CNC(=O)[C@@]12C[C@@H]1[C@@H](n1cnc3c(NC)nc(C#Cc4cccs4)nc31)[C@H](O)[C@@H]2O | cell-free assay, radioligand | Ki | > 10000 nM
Oc1cccc(CCC2=NCCN2Cc2ccccc2)c1 | ligand displacement, radioligand | Ki | > 10000 nM
O=C1c2ccccc2CCN1CCCCN1CCN(c2cccc(Cl)c2Cl)CC1 | ligand displacement, radioligand | Ki | 14 nM
CCO[C@H]1CCN(Cc2c(OC)cc(C)c3[nH]ccc23)[C@H](c2ccc(C(=O)O)cc2)C1 | cell-free assay | Kd | > 30000 nM
CCN(CC)c1ccc(C2Nc3ccc(C(=O)c4ccccc4)cc3NC3=C2C(=O)CC(C)(C)C3)cc1 (centres unmarked) | cell-free assay, radioligand | Ki | > 10000 nM
COc1ccc(CCC2=NCCN2CCc2ccccc2)cc1 | ligand displacement, radioligand | Ki | > 10000 nM
FC(F)(F)c1nc2cc(OCCCCN3CCN(c4cccc(Cl)c4Cl)CC3)ccc2s1 | cAMP, agonist, luciferase | EC50 | 140 nM
CCCCN1CCC(COC(=O)c2ccc(N)c(OCF)c2)CC1 | cell-free assay, radioligand | Ki | > 10000 nM
